Measurements reported in ChEMBL document CHEMBL1125116 (J Med Chem, 1990).

Experiments:
Rattus norvegicus [1] = assay: Biodistribution of [125I]IBF in brain/blood was determined in rats 2 minutes after intraveneous injection; type: ADME, organism-based; conditions: in vivo, iv
Rattus norvegicus [2] = assay: Biodistribution of [125I]IBF in brain/blood was determined in rats 30 minutes after intraveneous injection; type: ADME, organism-based; conditions: in vivo, iv, 0.5 h
Rattus norvegicus [3] = assay: Biodistribution of [125I]IBF in striatum was determined in rats 60 minutes after intraveneous injection; type: ADME, organism-based; conditions: in vivo, iv, 1 h
In short: (§1)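 Male Sprague–Dawley rats (225–300 g) with free access to food and water were anesthetized with halothane. Each received 0.2 mL saline containing 8–10 μCi [125I]IBF into the femoral vein and was killed by cardiac excision under halothane at set times. Organs were weighed and gamma-counted, and uptake was calculated against diluted aliquots of the injected dose.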

Rattus norvegicus [4] = assay: Biodistribution of [125I]IBF in lung was determined in rats 2 minutes after intraveneous injection; type: ADME, organism-based; conditions: in vivo, iv
In short: (§2)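 Male Sprague–Dawley rats (225–300 g) with free access to food and water. Under halothane anesthesia they received [125I]IBF (8–10 μCi in 0.2 mL saline) into the femoral vein. Rats were killed by cardiac excision under halothane at the stated time. Organs were weighed and gamma-counted, and % dose/organ was taken against diluted aliquots of the injectate. Blood was assumed to be 7% of body weight and muscle 40%.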

Rattus norvegicus [5] = assay: Biodistribution of [125I]IBF in brain was determined in rats 15 minutes after intraveneous injection; type: ADME, organism-based; conditions: in vivo, iv, 0.25 h; in short: as §2
Rattus norvegicus [6] = assay: Biodistribution of [125I]-IBF in blood was determined in rats 2 minutes after intraveneous injection; type: ADME, organism-based; conditions: in vivo, iv; in short: as §2
Rattus norvegicus [7] = assay: Biodistribution of [125I]IBF in spleen was determined in rats 60 minutes after intraveneous injection; type: ADME, organism-based; conditions: in vivo, iv, 1 h; in short: as §2
Rattus norvegicus [8] = assay: Biodistribution of [125I]IBF in spleen was determined in rats 15 minutes after intraveneous injection; type: ADME, organism-based; conditions: in vivo, iv, 0.25 h; in short: as §2
Rattus norvegicus [9] = assay: Biodistribution of [125I]-IBF in heart was determined in rats 120 minutes after intraveneous injection; type: ADME, organism-based; conditions: in vivo, iv, 2 h; in short: as §2
Rattus norvegicus [10] = assay: Biodistribution of [125I]-IBF in muscle was determined in rats 120 minutes after intraveneous injection; type: ADME, organism-based, Muscle tissue; conditions: in vivo, iv, 2 h; in short: as §2
Rattus norvegicus [11] = assay: Biodistribution of [125I]-IBF in heart was determined in rats 30 minutes after intraveneous injection; type: ADME, organism-based; conditions: in vivo, iv, 0.5 h; in short: as §2
Rattus norvegicus [12] = assay: Biodistribution of [125I]IBF in blood was determined in rats 30 minutes after intraveneous injection; type: ADME, organism-based; conditions: in vivo, iv, 0.5 h; in short: as §2
Rattus norvegicus [13] = assay: Biodistribution of [125I]IBF in thyroid was determined in rats 60 minutes after intraveneous injection; type: ADME, organism-based, Thyroid gland; conditions: in vivo, iv, 1 h; in short: as §1
Rattus norvegicus [14] = assay: Biodistribution of [125I]IBF was in skin determined in rats 2 minutes after intraveneous injection; type: ADME, organism-based, Zone of skin; conditions: in vivo, iv; in short: as §1
Rattus norvegicus [15] = assay: Biodistribution of [125I]IBF in liver was determined in rats 2 minutes after intraveneous injection; type: ADME, organism-based; conditions: in vivo, iv; in short: as §2
Rattus norvegicus [16] = assay: Biodistribution of [125I]-IBF in skin was determined in rats 120 minutes after intraveneous injection; type: ADME, organism-based, Zone of skin; conditions: in vivo, iv, 2 h; in short: as §2
Rattus norvegicus [17] = assay: Biodistribution of [125I]IBF in liver was determined in rats 15 minutes after intraveneous injection; type: ADME, organism-based; conditions: in vivo, iv, 0.25 h; in short: as §2
Rattus norvegicus [18] = assay: Biodistribution of [125I]IBF in brain/blood was determined in rats 120 minutes after intraveneous injection; type: ADME, organism-based; conditions: in vivo, iv, 2 h
Rattus norvegicus [19] = assay: Biodistribution of [125I]IBF in kidney was determined in rats 30 minutes after intraveneous injection; type: ADME, organism-based; conditions: in vivo, iv, 0.5 h; in short: as §2
Rattus norvegicus [20] = assay: Biodistribution of [125I]IBF in lung was determined in rats 15 minutes after intraveneous injection; type: ADME, organism-based; conditions: in vivo, iv, 0.25 h; in short: as §2
Rattus norvegicus [21] = assay: Biodistribution of [125I]IBF in striatum was determined in rats 2 minutes after intraveneous injection; type: ADME, organism-based; conditions: in vivo, iv; in short: as §1
Rattus norvegicus [22] = assay: Biodistribution of [125I]IBF in muscle was determined in rats 30 minutes after intraveneous injection; type: ADME, organism-based, Muscle tissue; conditions: in vivo, iv, 0.5 h; in short: as §2
Rattus norvegicus [23] = assay: Biodistribution of [125I]IBF in kidney was determined in rats 15 minutes after intraveneous injection; type: ADME, organism-based; conditions: in vivo, iv, 0.25 h; in short: as §2
Rattus norvegicus [24] = assay: Biodistribution of [125I]IBF in skin was determined in rats 30 minutes after intraveneous injection; type: ADME, organism-based, Zone of skin; conditions: in vivo, iv, 0.5 h; in short: as §2
Rattus norvegicus [25] = assay: Biodistribution of [125I]-IBF in skin was determined in rats 60 minutes after intraveneous injection; type: ADME, organism-based, Zone of skin; conditions: in vivo, iv, 1 h; in short: as §2
Rattus norvegicus [26] = assay: Biodistribution of [125I]IBF in spleen was determined in rats 30 minutes after intraveneous injection; type: ADME, organism-based; conditions: in vivo, iv, 0.5 h; in short: as §2
Rattus norvegicus [27] = assay: Biodistribution of [125I]IBF in lung was determined in rats 60 minutes after intraveneous injection; type: ADME, organism-based; conditions: in vivo, iv, 1 h; in short: as §2
Rattus norvegicus [28] = assay: Biodistribution of [125I]IBF in muscle was determined in rats 2 minutes after intraveneous injection; type: ADME, organism-based, Muscle tissue; conditions: in vivo, iv; in short: as §2
Rattus norvegicus [29] = assay: Biodistribution of [125I]IBF in thyroid was determined in rats 120 minutes after intraveneous injection; type: ADME, organism-based, Thyroid gland; conditions: in vivo, iv, 2 h; in short: as §1
Rattus norvegicus [30] = assay: Biodistribution of [125I]IBF in blood was determined in rats 120 minutes after intraveneous injection; type: ADME, organism-based; conditions: in vivo, iv, 2 h; in short: as §2

Dose/organ (Rattus norvegicus [1]): 2.64
Dose/organ (Rattus norvegicus [2]): 2.26
Dose/gram (Rattus norvegicus [3]): 0.705 % dose/g
Dose/organ (Rattus norvegicus [4]): 6.14%
Dose/organ (Rattus norvegicus [5]): 0.54%
Dose/organ (Rattus norvegicus [6]): 3.5%
Dose/organ (Rattus norvegicus [7]): 0.09%
Dose/organ (Rattus norvegicus [8]): 0.58%
Dose/organ (Rattus norvegicus [9]): 0.02%
Dose/organ (Rattus norvegicus [10]): 2.3%
Dose/organ (Rattus norvegicus [11]): 0.11%
Dose/organ (Rattus norvegicus [12]): 1.26%
Dose/organ (Rattus norvegicus [13]): 0.02%
Dose/organ (Rattus norvegicus [14]): 8.54%
Dose/organ (Rattus norvegicus [15]): 16.32%
Dose/organ (Rattus norvegicus [16]): 1.18%
Dose/organ (Rattus norvegicus [17]): 16.16%
Dose/organ (Rattus norvegicus [18]): 1.53
Dose/organ (Rattus norvegicus [19]): 1.58%
Dose/organ (Rattus norvegicus [20]): 1.85%
Dose/organ (Rattus norvegicus [21]): 0.743%
Dose/organ (Rattus norvegicus [22]): 9%
Dose/organ (Rattus norvegicus [23]): 2.92%
Dose/organ (Rattus norvegicus [24]): 5.34%
Dose/organ (Rattus norvegicus [25]): 2.38%
Dose/organ (Rattus norvegicus [26]): 0.31%
Dose/organ (Rattus norvegicus [27]): 0.37%
Dose/organ (Rattus norvegicus [28]): 11.25%
Dose/organ (Rattus norvegicus [29]): 0.08%
Dose/organ (Rattus norvegicus [30]): 0.23%
Structure (SMILES): CCN1CCC[C@H]1CNC(=O)c1cc(I)cc2c1OCC2
